High-throughput results from PubChem.
PglD inh: C. jejuni PglD acetyltransferase inhibitors, primary screen, biochemical, DTNB colorimetric, single point | UDP-N-acetylbacillosamine N-acetyltransferase PglD (Campylobacter jejuni) | purified PglD enzyme, DTNB colorimetric CoA detection | inhibition, % at 12.5 µM | 360,000 compounds, 0.098% hits | AID 602405, 2012; in the data active means inhibition above about 16%, passing the limit was not always enough; inconclusive means no clear call, values can overlap the other calls
N-glyco inh: increase of ERlucT glycosylation luciferase signal, primary screen, N-linked glycosylation inhibitor project, D54 ERlucT cells, luminescence, set 2 | 360,000 compounds, 0.23% hits | D54 ERlucT glycosylation luciferase reporter, 24 h; percent of 100 nM tunicamycin response | reporter increase, % at 12.5 µM;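 active means mean luciferase reporter signal, scaled so untreated is 0 and the glycosylation-blocking control 100, at or above a set limit in every replicate; inconclusive means mean reaches the limit but not every replicate does; inactive means mean below the limit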;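 further: luciferase carries N-glycosylation sites so blocking glycosylation raises the light; 0% = median of neutral control wells and 100% = median of 100 nM tunicamycin wells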
SR-BI HDL uptake: inhibitors of SR-BI mediated HDL lipid uptake, primary screen, ldlA[mSR-BI] cells, fluorescence, single point | Scavenger receptor class B member 1 (Mus musculus), Q61009 | ldlA[mSR-BI] CHO cells, DiI-HDL uptake fluorescence, 3 h | inhibition, % at 12.5 µM | 320,000 compounds, 0.96% hits | AID 488896, 2010;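 active means mean replicate inhibition of at least 70% and a set share of replicates each scoring 70 or more; inconclusive means meets just one of the two criteria; inactive means fails both criteria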;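 further: 0% = median of neutral control wells and 100% = median of positive control wells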
Target sequence (Q61009 whole entry, looked up): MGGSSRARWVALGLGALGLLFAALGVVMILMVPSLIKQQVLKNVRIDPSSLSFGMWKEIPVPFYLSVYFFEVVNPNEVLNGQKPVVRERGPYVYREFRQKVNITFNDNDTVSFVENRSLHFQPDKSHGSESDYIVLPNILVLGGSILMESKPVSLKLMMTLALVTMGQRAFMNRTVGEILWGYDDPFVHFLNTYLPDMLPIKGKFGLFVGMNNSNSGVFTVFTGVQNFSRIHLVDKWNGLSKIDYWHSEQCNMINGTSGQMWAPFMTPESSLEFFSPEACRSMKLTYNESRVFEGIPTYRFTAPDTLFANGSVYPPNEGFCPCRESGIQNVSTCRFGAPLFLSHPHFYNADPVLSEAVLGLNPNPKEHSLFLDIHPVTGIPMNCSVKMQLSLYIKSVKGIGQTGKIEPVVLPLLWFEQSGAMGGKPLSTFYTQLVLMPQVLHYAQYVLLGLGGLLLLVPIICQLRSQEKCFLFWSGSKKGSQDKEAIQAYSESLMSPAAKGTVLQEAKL
HIV Env fusion: inhibitors of HIV-1 Env-driven cell-cell fusion, primary screen, HeLa-JRFL effector, CEM21 target cells, luciferase; inhibition, % at 12.3 µM; 360,000 compounds, 1.1% hits; AID 651610, 2012;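 active means mean replicate inhibition score of at least 50 and every replicate individually at or above 50; inconclusive means only one of the two criteria met; inactive means mean below 50 and not all replicates reaching 50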;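 further: 0% = plate neutral controls and 100% = maraviroc near 300 nM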
Rtt109 Vps75: inhibitors of C. albicans Rtt109/Vps75 HAT, primary screen, biochemical, ThioGlo CoA-SH fluorescence, plate reader; Histone acetyltransferase RTT109 (Candida albicans (strain SC5314 / ATCC MYA-2876)), …; purified Rtt109/Vps75, 4 h; inhibition, % at 34.9 µM; 330,000 compounds, 0.16% hits; AID 540336, 2011;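 active means inhibition of at least 50% in every replicate; inconclusive means best replicate reaches 50% inhibition but some replicates fall short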
SR-BI DiI-HDL act: activators of SR-BI mediated DiI-HDL uptake, primary screen, ldlA[mSR-BI] CHO cells, DiI fluorescence. 3 h; 100 = double the neutral-control signal. activation, % at 12.5 µM. 320,000 compounds, 0.096% hits. AID 504775, 2011;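 active means mean replicate activation of at least 60% and every replicate at or above 60%; inconclusive means mean or all-replicate condition met, but not both; inactive means mean below 60% and not all replicates reaching 60%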;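 further: 0% = median plate neutral-control signal and 100% = twice that signal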
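Test system: SR-BI-overexpressing, LDLR-lacking CHO cells; Medium: Ham's F12 with 0.5% BSA, HEPES 25 mM, pH 7.4; Schedule: 3 h, 37 °C; Technique: bottom-read fluorescence, 550/595 nm.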
* hit, by the source's call; ? = inconclusive; . = no result shown; ! = a repeat was not active; [ ] = another dose, or the depositor's remark. A selection: hits, their analogues and other compounds. The true share with any hit is near 1.9%.

SMILES	PglD inh	N-glyco inh	SR-BI HDL uptake	HIV Env fusion	Rtt109 Vps75	SR-BI DiI-HDL act
O=C(Nc1ccccc1)c1cccn(Cc2ccccc2)c1=O	.	-3.0	-1.4	16.2	2.6	1.4
COC(=O)[C@@H]1[C@@H](CO)[C@@H]2Cn3c(ccc(-c4ccc(F)cc4)c3=O)[C@H]1N2Cc1ccccc1	1.5	.	.	.	.	.
COC(=O)[C@H]1[C@H](CO)[C@H]2Cn3c(ccc(-c4ccc(F)cc4)c3=O)[C@@H]1N2Cc1ccccc1	-4.0	.	.	.	.	.
CC=Cc1ccc2n(c1=O)C[C@H]1[C@H](CO)[C@@H](C(=O)OC)[C@@H]2N1CC1CCOCC1 (mixture of isomers)	4.3	.	.	?	.	.
O=C(Nc1ccc(F)cc1)c1c(O)c2c(n(Cc3ccccc3)c1=O)CCCC2	.	-2.9	43.2	-10.0	50.2*	-43.2
O=C(Cc1cccnc1)N1CCCCN2[C@H](C1)[C@@H](c1ccc(C#CC3(O)CCCC3)cc1)[C@@H]2CO	1.2	.	.	.	.	.
CCN1CCN(C(=O)COc2ccc3oc4c(c3c2)CCCC4)CC1	0.6	-0.9	71.9*	.	0.0	-71.9
O=C1NC(=O)C(Sc2ccccc2[N+](=O)[O-])C(=O)N1	-0.5	2.5	.	-6.7	86.1*	.
COC(=O)[C@H]1[C@H](CO)[C@H]2Cn3c(ccc(-c4ccccc4F)c3=O)[C@@H]1N2	-2.4	.	.	5.6[16.7 µM]	.	.
CC(=O)Nc1ccc(C=C2C(=O)NC(=O)NC2=O)cc1	.	2.6	-15.1	63.2*	4.2	15.1
N#Cc1ccc(-c2ccc([C@@H]3[C@H]4CN(C(=O)Cc5ccccc5)CCCCN4[C@H]3CO)cc2)cc1	-0.7	.	.	.	.	.
COc1ccc(C(CC(C)=O)c2c(O)c3ccccc3oc2=O)cc1OC (configuration not stated)	.	0.8	.	-0.3	.	.
Cc1ccc(N2C(=O)NC(=O)C(CCc3ccccn3)(Cc3ccc(F)cc3)C2=O)cc1 (configuration not stated)	.	-0.8	3.5	57.7*	6.6	-3.5
CN1/C(=C\C=Nc2ccccc2)C(C)(C)c2ccccc21	-4.3	-3.8	-2.3	64.3*	20.0	2.3
CCN1CCN(C(=O)COc2ccc(S(=O)(=O)NC(C)C)cc2)CC1	3.1	0.4	-25.2	.	-6.1	25.2
CCC(=NCCC(c1ccccc1)c1ccccc1)c1c(O)n(C)c(=O)n(C)c1=O	3.6	-4.3	-4.0	-60.0	-21.0	4.0
Cc1nnc(SCc2nc3ccccc3c(=O)n2-c2ccccc2Cl)n1N	1.5	5.4	-10.6	119.1*	-0.7	10.6
CCCN1[C@@H]2c3cccc(=O)n3C[C@H]1[C@H](CO)[C@H]2C(=O)N(C)C	-3.0	.	.	-9.1[16.7 µM]	.	.
C[C@]12CCC(=O)C=C1CCC1C2CC[C@@]2(C)C1CC[C@@H]2O (some centres not stated)	2.7	-1.1	-3.3	.	6.5	3.3
N#Cc1cccc(-c2ccc([C@@H]3[C@@H](CO)N4CCCCN(C(=O)Cc5ccccc5)C[C@@H]34)cc2)c1	2.5	.	.	.	.	.
CCC(=NCc1ccc(F)cc1)c1c(O)n(C)c(=O)n(C)c1=O	10.0	-2.3	-99.8	79.8*	-2.5	?
O=C1NC(=O)C2(Cc3ccccc3N3CCCC32)C(=O)N1 (configuration not stated)	-0.3	-0.2	-2.6	61.3*	-22.9	2.6
CCN1[C@@H]2c3ccc(-c4cccc(C(=O)N(C)C)c4)c(=O)n3C[C@H]1[C@H](CO)[C@H]2C(=O)OC	-2.4	.	.	.	.	.
Cc1cccc(NP(=O)(Oc2ccccc2)Oc2ccccc2)c1C	3.2	-1.0	76.5*	-11.3	-0.7	-76.5
CN1C(=O)C2C[C@@]3(Br)c4ccccc4N(OOSc4ccccc4)[C@H]3N2C(=O)[C@@H]1Cc1ccccc1 (some centres not stated)	-1.2	-0.9	-17.6	76.7*	-5.8	17.6
SMILES	PglD inh	N-glyco inh	SR-BI HDL uptake	HIV Env fusion	Rtt109 Vps75	SR-BI DiI-HDL act
CC=Cc1ccc2n(c1=O)C[C@@H]1[C@@H](CO)[C@H](C(=O)OC)[C@H]2N1S(=O)(=O)c1cccc(C)c1 (mixture of isomers)	-5.5	.	.	61.1*[16.7 µM]	.	.
CC(C)(O)/C=C/C(=O)C(C)(O)C1C(O)CC2(C)C3CC=C4C(C=C(O)C(=O)C4(C)C)C3(C)C(=O)CC12C (configuration not stated)	.	-21.3	-9.8	80.9*	-5.4	9.8
Cc1cc(C=C2C(=O)N(C)C(=O)N(C)C2=O)c(C)n1-c1ccccc1	.	0.2	-17.6	11.5	-5.9	17.6
CC(N)C(=O)NC1C2C(=C(O)CC(O)C2O)C(=O)OC1(C)C(Cl)Cl (configuration not stated)	.	-18.8	-10.2	98.6*	7.5	10.2
O=c1[nH]c2ccccc2n1C1CCN(C(CCc2ccccc2)c2nnnn2Cc2ccccc2)CC1 (configuration not stated)	4.7	-21.2	.	66.3*	.	.
COC(=O)C1=C(C)NC(=S)NC1c1ccc(N(CCCl)CCCl)cc1Cl (configuration not stated)	.	0.8	85.5*	-23.1	-1.4	-85.5
CC1CCC/C=C/C2CC(O)CC2C(O)/C=C/C(=O)O1 (configuration not stated)	3.2	-4.1	.	107.4*	-3.3	.
Cc1ccc(-c2nc(N(C)C3CCN(C)CC3)c3ccccc3n2)cc1	3.7	48.8*	21.3	.	?	-21.3
O=C(Cc1cccnc1)N1CCCCN2[C@H](CO)[C@@H](c3ccc(/C=C/c4ccccc4)cc3)[C@@H]2C1	4.4	.	.	.	.	.
COC(=O)C1=C(C)NC(C)=C(C(=O)OC)C1c1ccccc1[N+](=O)[O-]	5.0	-2.4	2.5	-5.3	133.8*!	-2.5
Cc1ccccc1[N+](=O)[O-]	0.7	-0.1	-0.9	.	1.1	0.9
CC=Cc1ccc2n(c1=O)C[C@H]1[C@H](CO)[C@@H](C(=O)O)[C@@H]2N1S(=O)(=O)c1ccccc1F (mixture of isomers)	-1.0	.	.	8.0[16.7 µM]	.	.
CCCCNC(=O)c1c(N)n(CCCOC)c2nc3ccccc3nc12	-7.1	0.7	19.8	14.2	-5.9	-19.8
CN1CCC(N(C)c2ncnc3ccc(Br)cc23)CC1	-10.2	-4.6	-33.6	.	-5.5	33.6
